Screening results: PubChem BioAssay, several laboratories
ZTA counter: blocks Epstein-Barr virus ZTA, an EBNA-1 counter-screen; ZTA-DNA binding, fluorescence polarization; inhibition, % at 11 µM; actives 0.15% (n = 320,000); AID 2234; in the data active = inhibition above about 33%
Target sequence (P03206 whole entry, looked up): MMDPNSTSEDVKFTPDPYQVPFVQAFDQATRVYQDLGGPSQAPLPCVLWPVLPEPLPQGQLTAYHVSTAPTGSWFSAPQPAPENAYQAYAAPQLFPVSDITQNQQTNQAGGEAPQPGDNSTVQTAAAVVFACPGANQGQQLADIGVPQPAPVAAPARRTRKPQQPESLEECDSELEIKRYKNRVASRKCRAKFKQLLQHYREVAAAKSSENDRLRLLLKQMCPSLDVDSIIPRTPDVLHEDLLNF
GRIN3A LBD mod: binders of NR3A ligand-binding domain, primary screen, biophysical, differential scanning fluorimetry, uHTS | Glutamate receptor ionotropic, NMDA 3A (GRIN3A) ligand-binding domain | NR3A LBD differential scanning fluorimetry, Tm shift; 0% = protein alone, 100% = glycine-bound protein | Tm shift relative to glycine control, % at 25 µM | actives 2.5% (n = 340,000) | AID 1259313, 2017;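 active = melting temperature shift of at least 10% of the positive control shift, at one fixed dose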
EBNA-1 inhibitor: EBNA-1 DNA-binding inhibitors, primary screen, biochemical, fluorescence polarization | inhibition, % at 14.8 µM | actives 0.34% (n = 300,000) | AID 1950, 2009; in the data active = inhibition above about 28%
HCV NS3 hel inh: inhibitors of HCV NS3 helicase, primary screen, biochemical, Cy5 molecular beacon fluorescence; Hepatitis C virus NS3 helicase; inhibition, % at 10.9 µM; actives 0.56% (n = 290,000); NS3 helicase DNA unwinding;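 active = inhibition above the mean of all tested compounds plus 3 SD, set per campaign, cut at about 35% in these data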
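Control set: DMSO versus 110 µM thioflavine S; Material: NS3 helicase fragment of HCV; Measured by: Cy5 fluorescence at 0 and 60 min, beacon hairpin quenching; Read-out basis: percent inhibition from t60/t0 fluorescence ratio; Times: reaction time 60 min, 25 °C; Repeats: single replicate; Compound dosing: single dose, 10.9 µM nominal final, DMSO 0.8% final.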
FID counter: compounds displacing fluorescent DNA intercalator, primary screen, artefact control for HCV NS3 helicase inhibitor project, biochemical, FID fluorescence | DNA fluorescent intercalator displacement | inhibition, % at 7.9 µM | actives 0.17% (n = 290,000) | AID 1845, 2009; in the data active = inhibition above about 37%;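 also: higher means more ethidium bromide displaced from hairpin DNA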
FGF22 binding: binders of human FGF22 protein, primary screen, FGF22 synaptogenesis inhibitor project, biophysical, thermal shift, single point; Fibroblast growth factor 22 (Homo sapiens), Q9HCT0; recombinant FGF22 thermal shift, SYPRO orange fluorescence; percent of sucrose octasulfate shift, DMSO zero; activity (Tm shift, normalised), % at 9.99 µM; actives 1.5% (n = 340,000); AID 651658, 2012;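 active = mean Tm shift, scaled 0 neutral to 100 positive control, at about 1.3% or above, every replicate too, limit read from the data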
Target sequence (Q9HCT0 whole entry, looked up): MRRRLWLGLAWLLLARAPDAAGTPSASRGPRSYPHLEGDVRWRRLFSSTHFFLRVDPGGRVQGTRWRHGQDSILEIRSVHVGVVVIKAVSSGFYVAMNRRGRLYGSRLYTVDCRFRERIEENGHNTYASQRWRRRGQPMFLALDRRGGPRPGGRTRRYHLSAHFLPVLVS
Large screens that a line does not name were inactive. This is a sample that favours compounds with a hit; in the whole collection about 3.6% have one here.

C[C@H](CO)N1C[C@H](C)[C@H](CN(C)CC2CC2)Oc2cc(C#Cc3ccccc3F)ccc2S1(=O)=O	none (no result: ZTA counter, GRIN3A LBD mod, EBNA-1 inhibitor, HCV NS3 hel inh, FID counter)
COc1cccc(CN2CCN(Cc3[nH]c4ccccc4c3C)CC2CCO)c1 (configuration not stated)	FGF22 binding 43
O=C(c1ccc(C(F)(F)F)cc1)C1CCCN(Cc2cccn2-c2ncccn2)C1 (configuration not stated)	FGF22 binding 43
CC(C)OC(=O)c1cc(-c2ccc(C=O)o2)ccc1Cl	none
Cc1cccc(Nc2ccccc2C(=O)O)c1C	GRIN3A LBD mod 14
O=C(O)CSc1nnc(Nc2ccccc2)n1-c1ccccc1	FGF22 binding 43.5
Nc1nc(Cl)cc(N2CCC(c3cc(-c4ccc(Cl)cc4)n[nH]3)CC2)n1	GRIN3A LBD mod 17
COc1cc(/C=N/NC(=O)c2sc(N)c(C#N)c2C)ccc1O	GRIN3A LBD mod 15 (no result: FGF22 binding)
CN(C)CCCN(C(=O)c1ccc2ccccc2c1)c1nc2cc3c(cc2s1)OCO3	none
COc1ccccc1CN1C[C@@H]2C[C@@H](c3ccccc3OC)N3CCC[C@@]23C1=O	none
COC(=O)C12OCC34C(CC5C(C)=C(O)C(=O)CC5(C)C3C(O)C1O)OC(=O)C(OC(=O)C=C(C)C)C24 (configuration not stated)	GRIN3A LBD mod 14.0 (no result: ZTA counter, EBNA-1 inhibitor, HCV NS3 hel inh, FID counter)
C[C@H]1CN([C@@H](C)CO)C(=O)Cc2cc(NC(=O)C3CC3)ccc2O[C@@H]1CN(C)Cc1ccc(Cl)c(Cl)c1	none (no result: ZTA counter, GRIN3A LBD mod, EBNA-1 inhibitor, HCV NS3 hel inh, FID counter)
C/C(=N\OC(=O)c1ccc(F)cc1)c1sc(-c2ccccc2)nc1C	GRIN3A LBD mod 11 (no result: FGF22 binding)
C[C@@H]1CN([C@@H](C)CO)C(=O)Cc2cc(NS(=O)(=O)c3cn(C)cn3)ccc2O[C@H]1CN(C)CC1CCCCC1	none (no result: ZTA counter, GRIN3A LBD mod, EBNA-1 inhibitor, HCV NS3 hel inh, FID counter)
CCc1nnc(NC(=O)c2ccc(-c3ccc(Cl)cc3)o2)s1	GRIN3A LBD mod 14.6 (no result: FGF22 binding)
Cc1nc(Cl)cc(N/N=C/c2ccc(O)cc2O)n1	GRIN3A LBD mod 18.9
CCOC(=O)c1ccc(NC(=O)N2CCN(C(=O)C3CCCO3)CC2)cc1 (configuration not stated)	FGF22 binding 43
COc1ccccc1S(=O)(=O)N(C)C[C@H]1OCc2ccccc2-c2ccccc2C(=O)N([C@@H](C)CO)C[C@@H]1C	none (no result: ZTA counter, GRIN3A LBD mod, EBNA-1 inhibitor, HCV NS3 hel inh, FID counter)
Cc1cccc(C)c1N=Cc1c(C(F)(F)F)[nH][nH]c1=O	FGF22 binding 43
C=C(C)COc1ccc(-c2nc(N)ncc2-c2ccc(Br)cc2)c(O)c1	GRIN3A LBD mod 12
O=C(C[C@@H]1CC[C@@H](NS(=O)(=O)c2ccc(F)cc2)[C@H](CO)O1)NC1CCC1	none (no result: ZTA counter, GRIN3A LBD mod, EBNA-1 inhibitor, HCV NS3 hel inh, FID counter)
CC(=O)N(C)C[C@H]1Oc2ncc(C#Cc3cccnc3)cc2C(=O)N([C@@H](C)CO)C[C@@H]1C	none (no result: ZTA counter, GRIN3A LBD mod, EBNA-1 inhibitor, HCV NS3 hel inh, FID counter)
COc1ccc(NC(=O)N[C@H]2CC[C@H](CCn3cc(C4(O)CCCC4)nn3)O[C@@H]2CO)cc1	none (no result: ZTA counter, GRIN3A LBD mod, EBNA-1 inhibitor, HCV NS3 hel inh, FID counter)
COc1cc2cc(CN(Cc3cccs3)C(=S)Nc3ccc(C)cc3)c(=O)[nH]c2cc1OC	GRIN3A LBD mod 11.6
C/C(=N\OC(=O)c1cccc(C)c1)c1sc(-c2ccccc2)nc1C	GRIN3A LBD mod 18 (no result: FGF22 binding)
CCc1ccccc1NC(=O)CCN1C(=O)C2C3CCC(C3)C2C1=O (configuration not stated)	FGF22 binding 44
C=C(C)COc1ccc(-c2[nH]ncc2-c2ccccc2OC)c(O)c1	none (no result: FGF22 binding)
Cc1c(C(=S)Nc2ccccc2)cnn1-c1ccccc1	GRIN3A LBD mod 15 (no result: FGF22 binding)
CC(C)(C)Nc1nc(SCC(=O)Nc2ccccc2Cl)nc(N2CCOCC2)n1	GRIN3A LBD mod 17
CC(NC(=O)COC(=O)c1cc(Cl)nc(Cl)c1)c1ccccc1 (configuration not stated)	FGF22 binding 43
O=C(C[C@H]1CC[C@@H](NC(=O)C2CC2)[C@H](CO)O1)Nc1ccccc1	none (no result: ZTA counter, GRIN3A LBD mod, EBNA-1 inhibitor, HCV NS3 hel inh, FID counter)
COc1ccc(C2/C=C\CN(C(=O)c3ccccc3)[C@H](Cc3ccccc3)C(=O)N2Cc2ccc(F)cc2)cc1 (some centres not stated)	FGF22 binding 44 (no result: HCV NS3 hel inh, FID counter)
CCOc1ccc(N2C(=O)Nc3ccc(Br)cc3C2(O)C(=O)NCCCN(C)C)cc1 (configuration not stated)	GRIN3A LBD mod 12
O=C(C1CCOCC1)N1[C@H](CO)[C@@H](c2ccccc2)C12CN(CCC(F)(F)F)C2	none (no result: ZTA counter, GRIN3A LBD mod, EBNA-1 inhibitor, HCV NS3 hel inh, FID counter)
CSc1ccc(CN2CCN(Cc3ccccc3)C(CCO)C2)cc1 (configuration not stated)	FGF22 binding 43
